Experimental findings from PubChem BioAssay AID493091 (Sanford-Burnham Center for Chemical Genomics, 2011) are described below.

Out of some 340,000 compounds screened, about 3,000 (0.88%) were called active. For the sample, actives were picked, then their nearest neighbours and some compounds at random. A number with no mark means an inactive call.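 The calls were made as follows: active = inhibition above about 50% at 20 µM (limit read from the data); inactive = the rest.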

Chain of Carboxy-terminal domain RNA polymerase II polypeptide A small phosphatase 1 (Homo sapiens) (Q9GZU7 76-261 limits assumed): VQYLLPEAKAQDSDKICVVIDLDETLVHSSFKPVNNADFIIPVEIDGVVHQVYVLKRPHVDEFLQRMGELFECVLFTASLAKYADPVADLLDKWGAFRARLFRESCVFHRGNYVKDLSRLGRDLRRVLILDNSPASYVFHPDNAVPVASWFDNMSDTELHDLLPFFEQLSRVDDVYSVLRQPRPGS

The target of the experiment is Carboxy-terminal domain RNA polymerase II polypeptide A small phosphatase 1 (Homo sapiens) (UniProt Q9GZU7). Briefly: inhibition of human SCP1 dephosphorylation activity – biochemical, colorimetric, uHTS, primary screen (AID 493091).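 Also: plate controls were DMSO wells with enzyme for no effect and wells lacking enzyme for full effect.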 The conditions noted are these: Recombinant Scp1, phosphopeptide, malachite green phosphate absorbance; at 20 µM; stronger effect = higher value. In a few lines:
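Test system: SCP-1 catalytic domain; Buffer or medium: Acidic Tris acetate buffer with magnesium and detergent; Also added: Phosphorylated 17-residue peptide substrate; Compound: single 20 µM dose, 1% DMSO; Schedule: enzyme reaction 45 min at room temperature, colour 5 min, stabilisation 30 min; Signal: Phosphate-binding colour reagent, absorbance read at 630 nm.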
For `C=CCC(Nc1ccccc1)c1cccc(OC)c1OC` (stereo not drawn), the inhibition is 0.9%.
As to `COc1cccc(Cn2cc(/C=N/NC(=O)c3cc(O)cc(O)c3)c3ccccc32)c1`, the inhibition is -15.4%.
In the case of `C/C=C\C=C\C(=O)N1CC2(CC(c3cccc(NC(=O)/C(C)=C\C)c3)=NO2)C[C@H]1C(N)=O` (stereo partly drawn), the inhibition was 34.8%.
In the case of `CN(CCC1CCOCC1)Cc1cn[nH]c1-c1ccc(-c2ccccc2)cc1`, the inhibition is -1.75%.
As for `Cc1ccc(C2(C)NC(=O)N(CC(=O)Nc3ccccc3C(=O)N3CCCCC3)C2=O)cc1` (stereo not drawn), the inhibition was 65.5% (active).
`CC(C)NC(=O)C(c1ccc(F)cc1)N(C(=O)CCC(=O)Nc1ccccn1)c1ccccc1F` (stereo not drawn): the inhibition is -5.49%.
As to `COCCNC(=S)N1CCN(C)CC1`, the inhibition was -7.43%.
`COCCCNc1nc2ccccc2nc1NS(=O)(=O)c1ccc(F)cc1`: the inhibition is 54.7% (active).
Take `CC(=O)Nc1ccc(S(=O)(=O)NC(C)C(=O)OCCOc2ccc(F)cc2)cc1` (stereo not drawn): the inhibition is -7.64%.
Turning to `CCCCNC(=O)CCn1nc(-c2ccc(Cl)cc2)ccc1=O`, the inhibition was 6.19%.
The value for `COc1ccc(NC(=O)CN(C)C(=O)/C=C/c2cn(Cc3ccccc3)nc2-c2cccnc2)cc1` was 97.8% (active); that for `O=C(CSc1nnc(N2CCOCC2)n1-c1cccc(F)c1)N1CCN(c2ccccn2)CC1` was -3.89%; that for `CC1=NN(C(=O)CCCc2ccccc2)C(O)(C(F)(F)F)C1` (stereo not drawn) was -2.98%.
The value for `CCOC(=O)CNC(=O)c1nn(-c2cccc(OC)c2)c(=O)c2ccccc12` was 1.07%; that for `COC(=O)c1ccc(SCc2ccccc2)nc1` was -6.97%.
The value for `O=C(Nc1cccc(F)c1)c1cc(-c2ccco2)nc2ccccc12` was 57.4% (active); that for `O=C(C1CCCO1)N1CCN(S(=O)(=O)c2ccc(Br)cc2)CC1` (stereo not drawn) was -5.02%; that for `COc1ccc(S(=O)(=O)N(C)C[C@@H]2Oc3ccc(NC(=O)Nc4c(C)noc4C)cc3C(=O)N([C@H](C)CO)C[C@@H]2C)cc1` was 21.7%.
As to `Cc1ccc(-c2noc(C3CCCN(C(=O)c4cccc(Cl)c4)C3)n2)o1` (stereo not drawn), the inhibition was -1.22%.
The value for `COc1ccc(OCC(=O)NNC(=O)c2ccc(-c3ccccc3)cc2)cc1` was 69.9% (active); that for `O=C(CCC1CCCN(C(=O)c2ccc(F)c(F)c2)C1)N1CCN(c2ccccn2)CC1` (stereo not drawn) was -8.35%.
The value for `CN1CCN(C2Cc3ccc(Cl)cc3Sc3ccc(F)cc32)CC1` (stereo not drawn) was -3.27%.
The value for `CC1C(=O)N2CCCc3cc(S(=O)(=O)NCc4ccc(F)cc4)cc1c32` (stereo not drawn) was -5.8%; that for `COc1ccc(/C(O)=C2/C(=O)C(=O)N(c3nc(C)c(C)s3)C2c2ccco2)cc1` (stereo not drawn) was -0.42%; that for `O=C(CSc1ncn[nH]1)Nc1ccnc2ccccc12` was -9.75%.
Consider `C=C(C)C(=O)Nc1cccc(C2=NOC3(C2)C[C@H](C(N)=O)N(C(=O)C(c2ccccc2)c2ccccc2)C3)c1` (stereo partly drawn), for which the inhibition was 70.2% (active).
In the case of `COc1ccc2[nH]c(=S)cc(C)c2c1` it was -4.32%; in that of `O=CN1CCN(C(=O)c2ccc3c(c2)OCO3)CC1`, -4.58%.
In the case of `COc1ccc(C(=O)N(Cc2ccccc2)c2ccc(C)cc2)cc1S(=O)(=O)N1CCOCC1`, the inhibition is -6.19%.
In the case of `Cc1ccc(CNC(=O)C2CCCN2C(=O)NCc2ccccc2)cc1` (stereo not drawn) it was -7.83%; in that of `CC(=O)CSc1nc(CCc2ccccc2)c(C#N)c(=O)[nH]1`, -7.04%; in that of `CN(C(=O)COC(=O)c1cc(-c2ccco2)nc2ccccc12)C1CCS(=O)(=O)C1` (stereo not drawn), 88.8% (active).
`C/C(CC(=O)Nc1ccc(Cl)cc1)=N\NC(=O)C(=O)NCCO`: the inhibition was -2.46%.
`CCOc1cc(/C=C2\C(=N)N3N=C(C)SC3=NC2=O)ccc1OCCOc1ccccc1`: the inhibition was -5.68%.
`C=CCOc1ccc(/C=C/C(=O)OCC(=O)NC2CCCCCC2)cc1`: the inhibition was 22%.
Take `O=C1NN(c2ccccc2)C(=O)/C1=C/c1ccc(-c2cccc(C(=O)O)c2)o1`: the inhibition is 52% (active).
Regarding `O=c1ccc2c(-c3ccccc3S(=O)(=O)O)c3ccc(O)c(O)c3oc-2c1O`, the inhibition is 64.1% (active).
Regarding `Cc1ccc(NC(=O)CN(C)C(=O)c2ccc(Br)o2)cc1`, the inhibition was 1.38%.
The value for `Cc1c(Cl)cnc(NC(=O)COC(=O)c2ccc(S(=O)(=O)NCc3ccco3)cc2)c1Cl` was 61.6% (active); that for `CC(C)(C)C1CCc2c(sc3nc(SCC(N)=O)nc(N)c23)C1` (stereo not drawn) was 5.56%.
`CCOc1ccc(-c2nnn(CC(=O)N3CCN(c4ccc(OC)cc4)CC3)n2)cc1OCC`: the inhibition is -1.29%.
For the compound `Cc1ccc(CCCOC(=O)C[N+]2(C)CCCCC2)cc1`, the inhibition was 4.77%.
The value for `Cc1ccc(Cc2nnc(SCC(=O)Nc3ccccc3C)[nH]c2=O)cc1` was 16.3%; that for `Nc1ccc(C(=O)NCc2ccccc2)cc1` was -1.69%; that for `Cc1ccc(CN2CCN(c3ccccc3Cl)CC2)o1` was 51% (active).
In the case of `O=C(CCc1ccc(S(=O)(=O)N2CCOCC2)cc1)Nc1ccc2ccccc2c1` it was -11.8%; in that of `COc1ccc(CN2CCC(n3nccc3NC(=O)CCCc3ccccc3)CC2)cc1C`, 6.87%.
In the case of `COc1ccc(NC2CCCN(C(=O)c3ccncc3)C2)cc1` (stereo not drawn), the inhibition is 3.08%.
In the case of `COc1ccc(OCC(=O)NNC(=O)C2CCC2)cc1` it was 0.44%; in that of `O=C(CN1CCN(c2ccc(Cl)cc2)CC1)c1ccccc1`, 52% (active).
The value for `O=C(CSc1ccc(-c2ccco2)nn1)Nc1cccc(F)c1` was -4.82%.
As for `COc1ccc(/C=C/C2=CC(C)(C)NC(=S)N2)c(OC)c1`, the inhibition was -2.22%.
The value for `CCn1cc(CN2CCC(C(=O)Nc3cccc(-c4cccc(Cl)c4)c3)CC2)c(C)n1` was -4.7%; that for `O=C(Cn1cnc2ccccc2c1=O)Nc1cccc(S(=O)(=O)N2CCCCC2)c1` was -7.43%.
In the case of `Cc1ccc(OC(=O)c2ccccc2C(=O)OCC(F)(F)C(F)F)cc1` it was -9.39%.
On to `Oc1[nH]c2ccccc2c1N=Nc1c(F)c(F)c(F)c(F)c1F`, for which the inhibition was -10.4%.
In the case of `COc1cccc2cc(C(=O)N(C)C)c(=O)oc12`, the inhibition is -2.27%.
With `CC(C)OCC(O)CN1CCN(C(c2ccccc2)c2ccccc2)CC1` (stereo not drawn), the inhibition was -1.8%.
Take `CCCn1nc(C(=O)NNC(=O)CCOc2ccccc2OCC)c2ccccc2c1=O`: the inhibition was -1.1%.
As for `COc1ccc2c(C)c(CCC(=O)NC3CC3)c(=O)oc2c1C`, the inhibition was -1.31%.
On to `CCOc1cc(C(=O)O)ccc1OCCOc1ccccc1`, for which the inhibition is 6.63%.
With `CNS(=O)(=O)c1cccc(C(=O)OCC(=O)N2c3ccccc3NC(=O)C2(C)C)c1`, the inhibition was 51% (active).
For the compound `O=C(Nc1ccc(Cl)cc1)C1c2cccc[n+]2CC(=O)N1Cc1ccc2c(c1)OCO2` (stereo not drawn), the inhibition is 39.5%.
For `COc1ccc2[nH]c(C(=O)N3CCN(C)CC3)c(C)c2c1`, the inhibition was -4.55%.
Turning to `COc1cccc(NC(=O)CN(C)C(=O)/C=C/c2cc(OC)ccc2OC)c1`, the inhibition is -9.57%.
Turning to `CC(C)(C)OC(=O)C1=C(CO)CS[C@@H]2[C@H](NC(=O)Cc3ccccc3)C(=O)N12`, the inhibition is 1.29%.
Regarding `Cc1ccc(OCCC(=O)OCC(=O)N2c3ccccc3NC(=O)C2(C)C)cc1`, the inhibition was 3.3%.
Turning to `C[C@@H]1CN([C@H](C)CO)C(=O)c2cc(NC(=O)NC3CCCCC3)ccc2O[C@H]1CN(C)S(C)(=O)=O`, the inhibition is -8.19%.
Regarding `COC(=O)Cc1c(-c2[nH]c3ccccc3c2CC(=O)OC)[nH]c2ccccc12`, the inhibition was -13.3%.
Consider `CC(C)OC(=O)CN1CCN(c2ccc(Cl)cc2)CC1`, for which the inhibition was 4.48%.
Turning to `C[C@H](CO)N1C[C@H](C)[C@@H](CN(C)S(=O)(=O)c2ccc(F)cc2)Oc2ccc(NC(=O)CCC(F)(F)F)cc2C1=O`, the inhibition was -5.81%.
In the case of `Cc1nn(CCOc2ccc(Br)cc2)c(C)c1[N+](=O)[O-]` it was -14.1%.
On to `CCOc1ccc2nc(N(CCCN(C)C)C(=O)c3ccc(C(=O)c4ccccc4)cc3)sc2c1`, for which the inhibition is 65% (active).
As for `Cc1cc(C)cc(N(CC(=O)NCC2CCCO2)S(=O)(=O)c2c(C)noc2C)c1` (stereo not drawn), the inhibition was -3.08%.
Consider `CCOC(=O)c1sc(NC(=O)CSc2nc(C)cc(C(F)(F)F)n2)c(C#N)c1C`, for which the inhibition is -3.8%.
Regarding `Cc1nnc(SCC(=O)Nn2cnnc2)s1`, the inhibition was -3.13%.
For `C=CC1=C(C(=O)O)N2C(=O)[C@@H](NC(=O)/C(=N\OCC(=O)O)c3csc(N)n3)[C@H]2SC1`, the inhibition is 71% (active).
On to `O=C(COc1ccc(-n2cnnn2)cc1)Nc1ccccc1Cl`, for which the inhibition is 58.7% (active).
On to `CCn1cc(C(=O)N2CCN(C3CCCCC3)CC2)c2cc(OC)c(OC)cc2c1=O`, for which the inhibition was 0%.
`CC1CC(C)CN(S(=O)(=O)c2cccc3nonc23)C1` (stereo not drawn): the inhibition is -1.81%.
Turning to `CC(=O)c1cccc(NC(=O)N2CCCC2C(=O)NCCc2ccccc2)c1` (stereo not drawn), the inhibition was -7.73%.
For `CC12CCC(C(=O)N3CCN(c4ncccn4)CC3)(c3nc4ccccc4nc31)C2(C)C` (stereo not drawn), the inhibition is -9.3%.
For `CN(C(=O)CSc1nnc(-c2c[nH]c3ccccc23)o1)C1CCS(=O)(=O)C1` (stereo not drawn), the inhibition is -5.57%.
Take `COC(=O)c1cc(S(=O)(=O)Nc2ccc(C)c(F)c2)c[nH]1`: the inhibition was -3.42%.
On to `Brc1ccc(-c2nnc(-c3ccccc3)o2)o1`, for which the inhibition was 2.87%.
With `COc1ccc(NC(=O)Nc2ccc3c(c2)C(=O)N([C@H](C)CO)C[C@H](C)[C@@H](CN(C)C(=O)Nc2ccc4c(c2)OCO4)O3)cc1`, the inhibition was 48.8%.
The value for `CC1C(=O)NC(=O)C1c1ccccc1` (stereo not drawn) was -3.27%.
Regarding `CCOc1cc(C2/C(=C(/O)c3ccc(S(=O)(=O)N4CCCCC4)cc3)C(=O)C(=O)N2CCOC)ccc1O` (stereo not drawn), the inhibition is 1.05%.
In the case of `O=C(COC(=O)C12CC3CC(CC(C3)C1)C2)NCc1ccco1` it was 11.5%; in that of `CN(C)c1nc2n(c(=O)n1)CCO2`, 1.74%; in that of `COc1ccc(Cc2nnc(NC(=O)Cc3cccs3)s2)cc1`, 87% (active).
In the case of `O=C(c1ccc(S(=O)(=O)NCc2ccco2)cc1)N1CCN(c2ccccc2)CC1` it was 22.5%; in that of `CS(=O)(=O)NCc1ccc(C(=O)NCc2ccccc2)cc1`, -6.79%.

The term inhibition denotes the relative decrease from the control value, in per cent.
